Legend:
[1] = folding enthalpy; higher = less favourable; fluorescence melt of hairpins on a sequencing array, two-state fit; settings: sodium 0.088 M
Outline: (§1)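 With Cy3 and quencher oligos annealed, library hairpins on a sequenced MiSeq flow cell were imaged for Cy3 fluorescence in 50 mM Na-HEPES pH 8.0, 25 mM NaCl, in 2.5 °C steps up to 60 °C. Melting temperature and folding enthalpy were derived from bootstrapped two-state fits of signals normalised to pre-quench Cy3 and to control constructs. Four replicates were combined by inverse variance, with fitted temperatures raised by 9.35 °C to match UV melts.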

[2] = melting temperature; fluorescence melt of hairpins on a sequencing array, two-state fit, raised by 9.35 °C to match UV melts; settings: sodium 0.088 M
Outline: as §1

Sequence | folding enthalpy [1] [kcal/mol] | Tm [2] [°C]
GTTGATGGAAACATTAAC (((.(((....))).))) | -34.1 | 37.5
GTCTTAACGAAAGTTGAC (((..(((....)))))) | -15.8 | 31.9
GAGCCACGAAAGTGACTC (((.(((....))).))) | -45.2 | 54.5
GTAACCGAAAGGTCTAC ((((((....))).))) | -13.4 | 35.5
GGGGAAGAAATTCCCC ((((((....)))))) | -30.8 | 57.1
GATCGGAACCCGATC ((((((...)))))) | -44 | 54
GCTATATCGAAAGATAGC (((..(((....)))))) | -25.2 | 36.2
GTTCTGGGAAACCAGGAC ((.((((....)))).)) | -31.8 | 49.1
CGGTACGGAAACGTCCCG (((.(((....))).))) | -25 | 46.6
GCATTCACGAAAGTGTGC (((..(((....)))))) | -18.2 | 37.6
GAGACAGAAATGTCTC ((((((....)))))) | -34.4 | 52.5
GATCGACACTTCGATC ((((((....)))))) | -48.6 | 53.4
GCGGCAGGAAACTGTCGC (((.(((....))).))) | -38.1 | 67.3
GCAGTGCGAAAGCACAGC ((.((((....)))).)) | -17.1 | 68.2
GATCTCACAGGAGATC ((((((....)))))) | -34 | 51.7
GATCCCCCATGGGATC ((((((....)))))) | -36.5 | 59.9
GGGCGGCCGAAAGGCCCC (((..(((....)))))) | -10.4 | 57.1
GTCAGCGGAAACGCTGGC (.(((((....))))).) | -24.6 | 63.7
GCTCGGGCGAAAGCCAGC (((..(((....)))))) | -8.16 | 52
GCCCTAGGAAACTAGAGC ((.((((....)))).)) | -25 | 34.3
GACGTCCCGAAAGGGGTC (((..(((....)))))) | -10.9 | 39.9
GGTTCTGGAAACGGAACC (((((.(....).))))) | -45 | 52.3
GAGGAGAAATCCTC (((((....))))) | -21.8 | 43.4
GACGGAACGAAAGTTGTC (((..(((....)))))) | -19.2 | 30.7

Sequence | folding enthalpy [1] [kcal/mol] | Tm [2] [°C]
GATCGAAATTCGATC ((((((...)))))) | -33.7 | 48.9
GTGGAGCCGAAAGGCCAC (((..(((....)))))) | -13.7 | 50.5
GATCACACCAGTGATC ((((((....)))))) | -38.6 | 59
GCCGTTGGAAACAACGAC (.(((((....))))).) | -16.9 | 46.2
GGTGCACGAAAGTGGACC (((.(((....))).))) | -38.1 | 65.7
TGTTGGAAACAACA (((((....))))) | -18.5 | 42.9
GCCATAGGAAACCATGGC (((((.(....).))))) | -34.2 | 47.7
GATCATCCAATGATC ((((((...)))))) | -31.4 | 46.9
GATCCAGCAGTGGATC ((((((....)))))) | -41.1 | 52.7
ATTACGAAAGTAAT (((((....))))) | -17.5 | 44.4
GCGTGGCGAAAGCCTGGC ((..(((....)))..)) | -17.4 | 52.4
GGACCCGGAAACGGATCC (((.(((....))).))) | -38.5 | 49.8
GCAGCTCGAAAGAGGTGC (((.(((....))).))) | -29.4 | 67.5
GCTCGCGAAAGCGTAAGC ((((((....)))..))) | -13.4 | 51.3
GCCAGAGGAAACTTTGGC ((((.((....)).)))) | -32.8 | 47.4
GTTCGGGGAAACCTGAGC (.((.((....)).)).) | -20.5 | 32.6
GGTCATGGAAACATAACC (((.(((....))).))) | -18.5 | 31.6
TATGCGAAAGCATA (((((....))))) | -13.6 | 60.1
GGTCGGGGAAACTCGACC (((((.(....).))))) | -42.8 | 58
GAGTTCCCGAAAGGGCTC (((..(((....)))))) | -18.3 | 34.1
GATCTCCACTGAGATC ((((((....)))))) | -40.7 | 51.7
GGGTGACCGAAAGGTCCC (((..(((....)))))) | -12.5 | 51.6
GACTTGGAAACAAGTC ((((((....)))))) | -38.5 | 54.2

From the array DNA melting data of Ke et al. (doi:10.1101/2024.01.08.574731)
